Laboratory results as given in ChEMBL document CHEMBL4513216, “Probing the Open Global Health Chemical Diversity Library for Multistage-Active Starting Points for Next-Generation Antimalarials” (ACS Infect Dis, 2020).

Assay: Toxicity liver stage against HepG2, at 10uM
Assay type: cell-based
Design: test concentration 10 uM, cell line HepG2-A16-CD81EGFP
Conditions: human, HepG2-A16-CD81EGFP cells; read-out: INHIBITION
Summary of the method: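 Uninfected HepG2-A16-CD81EGFP cells, 3 × 10^3 per well, 1536-well, plated on prespotted compound at 10 μM final, parasite-free screening media added to match infected plates; puromycin 10 μM positive, DMSO 0.5% negative; run in parallel with 48 h PbLuc assay at 37 °C, 5% CO2; viability by CellTiter-Glo luminescence, normalized to controls.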

SMILES | cytotoxicity at 10 µM
c1ccc(CCCN2CC[C@H](c3nnc(-c4cccnc4)o3)C2)cc1 | -6.1%
Cn1nnc2c(sc3nc(N4CCOCC4)c4c(c32)CCC4)c1=O | -12.4%
Cc1nn(C)cc1C1CC(=O)Nc2c1cnn2C (stereo unspecified) | 2.8%
O=C(c1cnn2c1OCCC2)N1CCC(Cc2ccccc2)CC1 | 0.524%
CC(C)NC(=O)N1CCOC2(CCNCC2)C1 | -2.69%
NCC1[C@H]2CN(Cc3cccc(Cl)c3)C[C@@H]12 (stereo partly specified) | -9.17%
O=S(=O)(C1CC1)N1CCc2ncnc(-c3ccsc3)c2CC1 | 4.8%
CC(C)NC(=O)N1CCOC2(CCCN(c3cccc(C#N)c3)C2)C1 (stereo unspecified) | 11.8%
CS(=O)(=O)N1CCN(C(=O)c2cccc(Cl)c2)CC2(CNC(=O)C2)C1 (stereo unspecified) | 6.86%
COCC1CN(CC2CC2)Cc2ncn(CC3CC3)c21 (stereo unspecified) | 4.42%
CCOC[C@@H]1CC[C@H]2[C@H](CCN2C(=O)c2ccncc2F)O1 | -2.86%
Cc1nc(-c2cccc(Cl)c2)n(CC(=O)NCC2CCCO2)c(=O)c1C (stereo unspecified) | -7.04%
CCOCCCNC(=O)c1nnn(Cc2ccccc2)c1OC | 9.32%
O=C(Cn1ccnc1)N1CC[C@H](Oc2cccc(F)c2)[C@@H](O)CC1 | -0.59%
CC(=O)N1CCC(Cc2cccc(-c3ccnn3C)n2)CC1 | 6.3%
Cc1cc(-c2cc(N)c(=O)n(CC(=O)NC3CCCCC3)n2)c(C)o1 | 6.79%
O=C(c1noc2c1CCCC2)N1CCCC(c2nccs2)C1 (stereo unspecified) | -2.66%
COc1ccc2c(c1)C(=O)NC1(CC2)CCN(Cc2ccc(F)cc2)C1 (stereo unspecified) | 8.16%
COCCN1CCCC(c2nc(C)n3c(C)c(C)sc23)C1 (stereo unspecified) | -21.5%
Cc1c(C2CCCN(C(=O)OC(C)(C)C)C2)n2c(nc1=O)CCC2 (stereo unspecified) | -16%
CNC(=O)C1(c2cnccn2)CCCN1C(=O)c1ccccc1F (stereo unspecified) | -17.1%
CNC(=O)C1(c2cnccn2)CCCN1C(=O)c1cccc(C)n1 (stereo unspecified) | -18.6%
O=C(c1cncc(Br)c1)N1CCC(O)(Cn2ccc3ccncc32)CC1 | 2.44%

SMILES | cytotoxicity at 10 µM
Cc1ccc2nc(C3CCCN(CC(C)C)C3)nc(O)c2c1 (stereo unspecified) | 5.48%
O=C(CCc1nc(-c2cccnc2)no1)N(CC1CCOC1)C1CC1 (stereo unspecified) | 10.8%
N#CCCCS(=O)(=O)NC1(c2cccc(Cl)c2)CC1 | -1.39%
Cc1ccc(N(CCC#N)C(=O)CCc2cscn2)cc1C | 6.36%
CC(C(=O)N1CCCC1)N1CCN(c2ncc(Cl)cn2)CC1 (stereo unspecified) | -3.34%
O=C(COc1ccc(Br)cc1F)Nc1cn[nH]c1 | -24.1%
NC(=O)C1CCCN1CCCc1ccc(C(F)(F)F)cc1 (stereo unspecified) | 0.936%
CCSCCC(=O)NCc1cnn(-c2ccc(F)cc2F)c1 | -5.61%
COc1cc2c(cc1OC)CN(C(=O)NC(C)c1nncn1C)CC2 (stereo unspecified) | -4.54%
CN(c1ccccc1)S(=O)(=O)c1cc2c(c(C(=O)O)c1)OCCO2 | -9.47%
O=C1CN(c2ccc(CNC(=O)Nc3nccs3)cc2)CCN1 | 1.93%
CC(NC(=O)Nc1ccccc1CN1CCOCC1)c1nccs1 (stereo unspecified) | 2.1%
CN(C)C(=O)CCCn1ccc(NC(=O)NCc2cccc(F)c2)n1 | 6.85%
CCc1nc(CN2CCCN(CC(=O)N3CCOCC3)CC2)no1 | -10.2%
CNc1cc(N2CCCC2CNCc2cccc(C#N)c2)ncn1 (stereo unspecified) | -10.7%
Cc1cc(CN(CCO)c2ccc(Br)cc2)on1 | 1.78%
COC(=O)c1ccc(CCn2cnc(C#N)n2)cc1 | -3.15%
CCC1COCCN1C(=O)NCc1nccn1CCc1ccccc1 (stereo unspecified) | 4.42%
NC(=O)CCNC(=O)NCC1(c2ccccc2Cl)CCC1 | -53.1%
CCc1nc2n(n1)CCCC2NC(=O)Nc1cc(OC)ccc1C (stereo unspecified) | 12.7%
CN(CC(F)(F)F)C(=O)CNC(=O)Cc1ccccc1O | 6.31%
COc1ccc(C2CCCN2C(=O)c2cc3c([nH]c2=O)CCC3)cc1 (stereo unspecified) | -10.7%
COc1cccc(CN(C)C(=O)CN2CCN(CCO)CC2)c1 | 12.3%

SMILES | cytotoxicity at 10 µM
CN(Cc1cccc(F)c1)C(=O)CN1CCCCC1Cn1cncn1 (stereo unspecified) | -8.25%
c1ccc(C2CCCN2Cc2nnnn2C2CC2)cc1 (stereo unspecified) | -5.04%
O=C1CCCN1Cc1nnc2n1CCN(Cc1ccco1)C2 | 0.686%
CCS(=O)(=O)N1CCN(CCOC)c2ncccc2C1 | 4.37%
CCCS(=O)(=O)N1CC[C@H]2O[C@H](c3nnc(C)o3)CC[C@H]21 | -77.4%
CCOCC1CN(S(=O)(=O)C2CC2)Cc2cnn(C)c21 (stereo unspecified) | -66.8%
O=C(NCC1Cn2nnc(-c3ccsc3)c2CO1)c1ccc[nH]1 (stereo unspecified) | 2.28%
CCO[C@H]1CN(C(=O)c2ccnnc2)[C@@H]2COC[C@H]12 | 0.403%
Cn1ccnc1CN1CC[C@@H](NS(C)(=O)=O)[C@@H]1Cc1cccnc1 | 8.54%
CN(C)C[C@@H]1CN(C(=O)Cc2ccc3ccccc3c2)C[C@@H]1CO | -8.4%
COc1ccc2nc(O)c(CN(C)Cc3ncc[nH]3)cc2c1 | 0.55%
O=C(O)C1(n2ccnc2)CCN(Cc2ccc3occc3c2)CC1 | -4.31%
Cc1ccc(CCNC(=O)Cn2nc(C)n(Cc3ccccc3)c2=O)o1 | 1.33%
Cc1cc(CN2CCN(CC3CC3)[C@@H]3CS(=O)(=O)C[C@@H]32)cc(C)c1O | 2.78%
O=C(c1cccc(-n2cccn2)c1)N1CCCOC(CN2CCCC2)C1 (stereo unspecified) | -7.33%
Cc1cc(NC(=O)Cn2ccc(-c3ccc4c(c3)OCO4)n2)n(C)n1 | 6.28%
NC(=O)CCNC(=O)C1(N2CCCCC2)Cc2ccccc2C1 | -8.56%
Cc1c(CN2CCC(C(=O)O)(n3cccn3)CC2)oc2ccccc12 | -2.67%
CCN1CCC2(CCC1=O)CN(c1nccc(N)n1)CCN2C (stereo unspecified) | 0.562%
CC(=O)c1cc(CN2C[C@@H](N(C)C)[C@H](C(C)C)C2)cs1 | 0.305%
COc1cccc(C(=O)N2C[C@@H](C(=O)O)[C@H](c3ccccc3C)C2)c1 | 0.291%
Cc1oc(-c2cccc(F)c2F)nc1CN(CCO)C(C)C | -15.2%
CC(CO)CN(Cc1ccccc1)C(=O)c1csc(CN(C)C)n1 (stereo unspecified) | -8.69%

SMILES | cytotoxicity at 10 µM
Cc1c(CN(C)c2cc(C3CCCNC3)ncn2)[nH]c2ccccc12 (stereo unspecified) | 1.99%
Cc1cccnc1CN1CCN(C(=O)c2cc(Cl)c[nH]c2=O)CC1 | 6.22%
OC(CNc1ncnc2c1CCNCC2)C(F)(F)F (stereo unspecified) | -4.92%
CCCC(C)CN1CCC(n2cc(CCCO)nn2)CC1 (stereo unspecified) | 3.22%
OC1(CN2CCCC2)CCCN(Cc2ccc(F)cc2Cl)C1 (stereo unspecified) | 20.9%
CN(Cc1nccs1)c1nc(-c2ccccn2)nc2c1CCNCC2 | -14%
Cc1nc2n(n1)CC(NCc1cc(Cl)c3c(c1)OCCO3)CC2 (stereo unspecified) | -6.14%
CCc1ccc(S(=O)(=O)Nc2cc(C(=O)O)ccc2F)s1 | -8.27%
N#CCCN(C(=O)CN1CCCC1c1cccs1)c1ccccc1F (stereo unspecified) | -9.1%
CCn1ccnc1CN1CCCN(C(=O)c2scnc2C)CC1 | -7.77%
CC(C)c1nnc2n1CCN(CCC(=O)N1CCc3ccccc31)C2 | -21.1%
Cc1cnn(CC2CCCN2Cc2nnc(C3CC3)n2C)c1 (stereo unspecified) | -12.2%
CCn1ccnc1CN1CCCN(C(=O)Cc2ccccc2C)CC1 | -1.99%
O=C(Cc1ccccn1)N1CCN(C(=O)CC2CCCCC2)CC1 | 5.35%
CCC(C)C(=O)NCc1ccc(-n2cncn2)nc1 (stereo unspecified) | 8.85%
Cc1ccc(C)c(NC(=O)C(C)N2CCCN(c3nccs3)CC2)c1 (stereo unspecified) | -19.8%
O=C(NCC1CC1)N1CCN(Cc2ccc3c(c2)OCCO3)CC1 | -4.3%
O=C(CN1CC(n2cccn2)C1)NCCc1c[nH]c2ccccc12 | -4.74%
Cc1cccc(N2CCN(C(=O)Nc3cnn(CC(N)=O)c3)CC2)c1 | -8.31%
Cc1noc2ncc(C(=O)NCC3CCN(C(C)C)C3)cc12 (stereo unspecified) | -12.4%
CCn1cc(NC(=O)NCC(c2cccs2)N(C)C)cn1 (stereo unspecified) | -2.66%
CCc1nc2n(n1)CC(NCC(=O)Nc1cc(C)on1)CC2 (stereo unspecified) | -7.21%
CN(C)c1ccc(NC(=O)NCc2ccccn2)cn1 | -3.34%

SMILES | cytotoxicity at 10 µM
CCCC(=O)N1CCc2c(CNS(C)(=O)=O)cncc2C1 | 4.36%
c1cnc(NC[C@H]2OC[C@@H]3CCN(Cc4ccsc4)C[C@@H]32)nc1 | -2.01%
CCN1CCC2(COCc3cnc(NCC4CC4)nc32)C1 (stereo unspecified) | -12.9%
COCC1CN(Cc2cccnc2)Cc2nnn(CC3CC3)c21 (stereo unspecified) | -0.0925%
COCC1CN(c2ccc(C)nn2)Cc2cnn(CC3CCOCC3)c21 (stereo unspecified) | 4.62%
CN(C)c1cc(C2CCCNC2)ccn1 (stereo unspecified) | -2.68%
Cn1cc(CN2C[C@@H]3COC[C@]3(C(=O)NCc3ccccn3)C2)cn1 | -1.07%
Cc1ccc(CN2CCc3c(CN(C)C)n[nH]c3C2)s1 | 1.93%
CC(C)n1cnc2c1C(C(=O)N1CCCC1)N(CC1CC1)CC2 (stereo unspecified) | 6.59%
O=C(C1=CC2(CCN(CCO)CC2)c2ccccc21)N1CCCC1 | -1.16%
c1cncc(OCC2CC3(CCN(CC4CC4)CC3)CO2)c1 (stereo unspecified) | 4.95%
Cn1nccc1-c1ncc2c(c1C(=O)O)CCN(Cc1cccnc1)C2 | 8.07%
O=C(NCCc1ccccn1)[C@@]12CCO[C@@H]1CCN(C1CCC1)C2 | 8.03%
COCC1Cn2nnc(-c3cnn(C)c3)c2CN1Cc1ccoc1 (stereo unspecified) | 6.44%
COCCN1CCCn2c(nc(Cn3cncn3)cc2=O)C1 | 3.39%
O=C(NCCn1nc(C2CCNC2)c2cccnc21)C1CC1 (stereo unspecified) | -25.8%
CCN1CC[C@]2(CN(Cc3nccs3)C[C@H]2c2ccccc2)C1=O | 4.89%
COCCN1C[C@@H](C)[C@@]2(COCCN(C(=O)c3ccno3)C2)C1 | 7.4%
Cn1ccc(C(=O)NC2CCC23CCN(C(=O)c2ccncc2)CC3)c1 (stereo unspecified) | -9.84%
